Test results reported in ChEMBL document CHEMBL1125672, “2-acetylpyridine thiosemicarbazones. 13. Derivatives with antifilarial activity” (1991).

What was measured:
Type in all cases: functional
[1] = tested on: Acanthocheilonema viteae; assay: anti-filarial Activity was measured against Acanthocheilonema viteae in jirds at 50 mg/kg/day(5 days) dose
Outline: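 Jirds with established B. pahangi or A. viteae infections were given drug once daily for 5 days by subcutaneous injection, at the maximum tolerated dose and, where supply allowed, graded lower doses. Tolerance was first checked in noninfected jirds with a single 200 mg/kg oral or subcutaneous dose, watching 72 h for excessive weight loss or death. Macrofilarial suppression was the read-out.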

[2] = tested on: Onchocerca gutturosa; assay: Mean motility score for treated Onchocerca gutturosa involving LLCMK2 feeder cells at a concentration of 3.05*10e-9 M at 0.5 h
Outline: (§1)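 One male O. gutturosa per well over LLCMK2 feeder cells in MEM with 10% heat-inactivated FCS, antibiotics and bicarbonate, 5% CO2; compound introduced in DMSO (≤0.016%, equal DMSO in controls). Motility scored 0 (immotile) to 10 (maximal control activity) every 30 min to 4.5 h, then at 1, 2, 3, 4 and 7 days.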

[3] = tested on: Onchocerca gutturosa; assay: Colorimetric quantification of male Onchocerca gutturosa viability, expressed as % inhibition of formazan formation at 1.21*10e-8M conc. by using tetrazolium Dye MTT assay
Outline: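 Single intact male O. gutturosa, cultured with LLCMK2 feeder cells in MEM + 10% heat-inactivated FCS (5% CO2), drug added from DMSO (≤0.016% DMSO in controls). MTT read after 168 h: worm in 0.5 mg/mL MTT, 30 min at 36.5 °C, formazan solubilized in DMSO 1 h at room temperature, absorbance 490 nm vs DMSO blank.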

[4] = tested on: Onchocerca gutturosa; assay: Mean motility score for treated Onchocerca gutturosa involving LLCMK2 feeder cells at a concentration of 5*10e-5 M at 168 h(O = IMMOTILE)
Outline: (§2)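 Single male O. gutturosa worms (obtained following abattoir slaughter) per well in Eagle's MEM with 10% heat-inactivated fetal calf serum, penicillin, streptomycin, amphotericin B and bicarbonate, over LLCMK2 feeder cells, 5% CO2 in air. Drug dissolved in DMSO; controls received matched DMSO ≤0.016%. Motility scored 0 (immotile) to 10 (maximum control activity) every 30 min to 4.5 h, then days 1, 2, 3, 4, 7.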

[5] = tested on: Onchocerca gutturosa; assay: Mean motility score for treated Onchocerca gutturosa involving LLCMK2 feeder cells at a concentration of 1.21*10e-8M at 2 h; outline: as §1
[6] = tested on: Onchocerca gutturosa; assay: Mean motility score for treated Onchocerca gutturosa involving LLCMK2 feeder cells at a concentration of 1.21*10e-8M at 24 h; outline: as §1
[7] = tested on: Onchocerca gutturosa; assay: Mean motility score for treated Onchocerca gutturosa involving LLCMK2 feeder cells at a concentration of 3.05*10e-9 M at 1.5 h; outline: as §1
[8] = tested on: Onchocerca gutturosa; assay: Mean motility score for treated Onchocerca gutturosa involving LLCMK2 feeder cells at a concentration of 1.21*10e-8M at 48 h; outline: as §1
[9] = tested on: Onchocerca gutturosa; assay: Mean motility score for treated Onchocerca gutturosa involving LLCMK2 feeder cells at a concentration of 1.21*10e-8M at 96 h; outline: as §1
[10] = tested on: Onchocerca gutturosa; assay: Mean motility score for treated Onchocerca gutturosa involving LLCMK2 feeder cells at a concentration of 1.94*10e-7M at 1.5 h; outline: as §1
[11] = tested on: Onchocerca gutturosa; assay: Mean motility score for treated Onchocerca gutturosa involving LLCMK2 feeder cells at a concentration of 1.94*10e-7M at 2 h; outline: as §1
[12] = tested on: Onchocerca gutturosa; assay: Mean motility score for treated Onchocerca gutturosa involving LLCMK2 feeder cells at a concentration of 1.95*10e-8 M at 4.5 h; outline: as §1
[13] = tested on: Onchocerca gutturosa; assay: Mean motility score for treated Onchocerca gutturosa involving LLCMK2 feeder cells at a concentration of 1.95*10e-8 M at 96 h; outline: as §1
[14] = tested on: Onchocerca gutturosa; assay: (§3) Mean motility score for treated Onchocerca gutturosa involving LLCMK2 feeder cells at a concentration of 1.95*10e-8 M at 0.5 h; outline: as §1
[15] = tested on: Onchocerca gutturosa; assay: Mean motility score for treated Onchocerca gutturosa involving LLCMK2 feeder cells at a concentration of 1.95*10e-8 M at 4 h; outline: as §1
[16] = tested on: Onchocerca gutturosa; assay: Mean motility score for treated Onchocerca gutturosa involving LLCMK2 feeder cells at a concentration of 3.05*10e-8 M at 0.5 h; outline: as §1
[17] = tested on: Onchocerca gutturosa; assay: Mean motility score for treated Onchocerca gutturosa involving LLCMK2 feeder cells at a concentration of 3.05*10e-8 M at 1 h; outline: as §1
[18] = tested on: Onchocerca gutturosa; assay: Mean motility score for treated Onchocerca gutturosa involving LLCMK2 feeder cells at a concentration of 3.05*10e-8 M at […]; outline: as §1
[19] = tested on: Onchocerca gutturosa; assay: Mean motility score for treated Onchocerca gutturosa involving LLCMK2 feeder cells at a concentration of 3.05*10e-8 M at 2 h; conditions: in the assay text read “3.05*10e-9 M” for “3.05*10e-8 M”; outline: as §1
[20] = tested on: Onchocerca volvulus; assay: Colorimetric quantification of male Onchocerca volvulus viability, expressed as % inhibition of formazan formation at 5*10e-6 M conc. by using tetrazolium Dye MTT assay
Outline: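 Male O. volvulus dissected from human nodules within 24 h (kept in medium on ice), cultured without feeder cells in medium with 10% serum; drug from DMSO stock. MTT after 96 h: single worm, 0.5 mg/mL MTT, 30 min at 36.5 °C, formazan dissolved in DMSO 1 h at room temperature, absorbance 490 nm against DMSO blank.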

[21] = tested on: Onchocerca gutturosa; assay: Mean motility score for treated Onchocerca gutturosa involving LLCMK2 feeder cells at a concentration of 3.1*10e-6 M at 168 h; outline: as §2
[22] = tested on: Onchocerca gutturosa; assay: Mean motility score for treated Onchocerca gutturosa involving LLCMK2 feeder cells at a concentration of 4.88*10e-8M at 1 h; outline: as §2
[23] = tested on: Onchocerca gutturosa; assay: Mean motility score for treated Onchocerca gutturosa involving LLCMK2 feeder cells at a concentration of 4.88*10e-8M at 1.5 h; outline: as §2
[24] = tested on: Onchocerca gutturosa; assay: Mean motility score for treated Onchocerca gutturosa involving LLCMK2 feeder cells at a concentration of 4.88*10e-8M at 2 h; outline: as §2
[25] = tested on: Onchocerca gutturosa; assay: Mean motility score for treated Onchocerca gutturosa involving LLCMK2 feeder cells at a concentration of 4.88*10e-8M at 4.5 h; outline: as §2
[26] = tested on: Onchocerca gutturosa; assay: Mean motility score for treated Onchocerca gutturosa involving LLCMK2 feeder cells at a concentration of 4.88*10e-8M at 48 h; outline: as §2
[27] = tested on: Onchocerca gutturosa; assay: Mean motility score for treated Onchocerca gutturosa involving LLCMK2 feeder cells at a concentration of 3.1*10e-6 M at 48 h; outline: as §2
[28] = tested on: Onchocerca gutturosa; assay: Mean motility score for treated Onchocerca gutturosa involving LLCMK2 feeder cells at a concentration of 3.1*10e-6 M at 72 h; outline: as §2
[29] = tested on: Onchocerca gutturosa; assay: Mean motility score for treated Onchocerca gutturosa involving LLCMK2 feeder cells at a concentration of 3.1*10e-6 M at 96 h; outline: as §2
[30] = tested on: Onchocerca gutturosa; assay: Mean motility score for treated Onchocerca gutturosa involving LLCMK2 feeder cells at a concentration of 1.95*10e-8 M at 2 h; outline: as §1
[31] = tested on: Onchocerca gutturosa; assay: Mean motility score for treated Onchocerca gutturosa involving LLCMK2 feeder cells at a concentration of 1.95*10e-8 M at 24 h; outline: as §1
[32] = tested on: Onchocerca gutturosa; assay: Mean motility score for treated Onchocerca gutturosa involving LLCMK2 feeder cells at a concentration of 3.1*10e-6 M at 3.5 h; outline: as §2
[33] = tested on: Onchocerca gutturosa; assay: as §3; outline: as §1; remark: listed apart in the source

## C/C(=N\NC(S)=Nc1ccccc1N)c1ccccn1
[1]
  Suppression: 100%
[2]
  Motility: 8.8
[3]
  Inhibition: 27.9%
[4]
  Motility: 0
[5]
  Motility: 3.3
[6]
  Motility: 9
[7]
  Motility: 8.3
[8]
  Motility: 7.3
[9]
  Motility: 3.8
[10]
  Motility: 8
[11]
  Motility: 9

## C/C(=N\NC(=S)N1CCCCCC1)c1ccccn1
[12]
  Motility: 9.5
[13]
  Motility: 0
[14]
  Motility: 8.8
[15]
  Motility: 10
[16]
  Motility: 9.8
[17]
  Motility: 9
[18]
  Motility: 8.5
[19]
  Motility: 9.8
[20]
  Inhibition: 58.2%
[21]
  Motility: 0
[22]
  Motility: 9
[23]
  Motility: 8.5
[24]
  Motility: 8.8
[25]
  Motility: 9.8
[26]
  Motility: 4
[27]
  Motility: 2.8
[28]
  Motility: 0
[29]
  Motility: 0
[30]
  Motility: 9.3
[31]
  Motility: 8
[32]
  Motility: 9
[33]
  Motility: 8.8
